Experiments:
Type in all cases: functional
[1] = tested on: Bacillus subtilis; test: Antimicrobial activity against Bacillus subtilis MTCC 1789 at 50 ug/ml; conditions: read-out: IZ
[2] = tested on: Rattus norvegicus; test: Antiinflammatory activity in Wistar albino rat assessed as inhibition of carrageenan-induced paw edema at 20 mg/kg, po administered 30 mins before carrageenan challenge measured after 3 hrs by plethysmograph
In short: (§1)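 Male Wistar albino rats (150–200 g), six per group, dosed orally with 20 mg/kg suspension; control got 0.1 ml of 1% gum acacia suspension orally. After 30 min, 0.1 ml of 1% carrageenan in normal saline injected sub-plantar into the right hind paw. Paw volume measured by plethysmograph at 0, 1, 2, 3 and 4 h; percent edema inhibition versus control at matching time.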

[3] = tested on: Rattus norvegicus; test: Antiinflammatory activity in Wistar albino rat assessed as inhibition of carrageenan-induced paw edema at 20 mg/kg, po administered 30 mins before carrageenan challenge measured after 1 hr by plethysmograph; in short: as §1
[4] = tested on: Mus musculus; test: Analgesic activity in mouse assessed as inhibition of acetic acid-induced writhing administered 30 mins before acetic acid challenge measured after 30 mins relative to control; design: concentration or dose not given beside the values
In short: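 Groups of six mice (20–30 g, both sexes, pregnant females excluded) dosed with test compound; 30 min later 0.25 ml/mouse of 0.5% acetic acid given i.p. Writhes counted over the next 30 min. Mean writhes per group ± SE; percent decrease versus untreated control mice.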

[5] = tested on: Escherichia coli; test: Antimicrobial activity against Escherichia coli MTCC 4315 at 50 ug/ml; conditions: read-out: IZ
[6] = tested on: Bacillus subtilis; test: Antimicrobial activity against Bacillus subtilis MTCC 1789 at 10 ug/ml; conditions: read-out: IZ
[7] = tested on: Aspergillus niger; test: Antifungal activity against Aspergillus niger MTCC 282 at 25 ug/ml; conditions: read-out: IZ
[8] = tested on: Rattus norvegicus; test: Antiinflammatory activity in Wistar albino rat assessed as inhibition of carrageenan-induced paw edema at 20 mg/kg, po administered 30 mins before carrageenan challenge measured after 2 hrs by plethysmograph; in short: as §1
[9] = tested on: Bacillus subtilis; test: Antimicrobial activity against Bacillus subtilis MTCC 1789 at 25 ug/ml; conditions: read-out: IZ
[10] = tested on: Rattus norvegicus; test: Antiinflammatory activity in Wistar albino rat assessed as inhibition of carrageenan-induced paw edema at 20 mg/kg, po administered 30 mins before carrageenan challenge measured after 4 hrs by plethysmograph; in short: as §1
[11] = tested on: Aspergillus niger; test: Antifungal activity against Aspergillus niger MTCC 282 at 10 ug/ml; conditions: read-out: IZ
[12] = tested on: Escherichia coli; test: Antimicrobial activity against Escherichia coli MTCC 4315 at 25 ug/ml; conditions: read-out: IZ
[13] = tested on: Candida albicans; test: Antifungal activity against Candida albicans MTCC 183 at 25 ug/ml; conditions: read-out: IZ
[14] = tested on: Aspergillus niger; test: Antifungal activity against Aspergillus niger MTCC 282 at 50 ug/ml; conditions: read-out: IZ
[15] = tested on: Candida albicans; test: Antifungal activity against Candida albicans MTCC 183 at 10 ug/ml; conditions: read-out: IZ
[16] = tested on: Escherichia coli; test: Antimicrobial activity against Escherichia coli MTCC 4315 at 10 ug/ml; conditions: read-out: IZ
[17] = tested on: Candida albicans; test: Antifungal activity against Candida albicans MTCC 183 at 50 ug/ml; conditions: read-out: IZ

Row | Compound | zone of inhibition at 50 µg/mL [1] [mm] | inhibition in vivo at 20 mg/kg [2] [%] | inhibition in vivo at 20 mg/kg [3] [%] | Activity [4] [%] | zone of inhibition at 50 µg/mL [5] [mm] | zone of inhibition at 10 µg/mL [6] [mm] | zone of inhibition at 25 µg/mL [7] [mm] | inhibition in vivo at 20 mg/kg [8] [%] | zone of inhibition at 25 µg/mL [9] [mm] | inhibition in vivo at 20 mg/kg [10] [%] | zone of inhibition at 10 µg/mL [11] [mm] | zone of inhibition at 25 µg/mL [12] [mm] | zone of inhibition at 25 µg/mL [13] [mm] | zone of inhibition at 50 µg/mL [14] [mm] | zone of inhibition at 10 µg/mL [15] [mm] | zone of inhibition at 10 µg/mL [16] [mm] | zone of inhibition at 50 µg/mL [17] [mm]
1 | Cc1cc(=O)oc2cc(OC(=O)CNc3ccccc3)ccc12 | 12.6 | 30.8 | 10.7 | 24 | 10.4 | 10.4 | 10.2 | 29.4 | 11.8 | 13.7 | – | – | – | – | – | – | –
2 | Cc1cc(=O)oc2cc(OC(=O)CNc3ccccc3[N+](=O)[O-])ccc12 | 13.7 | 15.9 | 21.4 | 28 | – | 11.2 | – | 16.6 | 12.4 | 15.2 | 10.1 | 10.1 | 10.4 | – | – | – | –
3 | Cc1cc(=O)oc2cc(OC(=O)CNc3cccc([N+](=O)[O-])c3)ccc12 | 13.4 | 34 | 28.5 | 13 | 11.1 | – | 10.5 | 30.7 | 11.2 | 32.2 | – | 11.3 | – | 11.4 | 10.5 | 10.3 | –
4 | Cc1cc(=O)oc2cc(OC(=O)CNc3ccc([N+](=O)[O-])cc3)ccc12 | 13.4 | 20.2 | 12.5 | 28 | 16.9 | 10.2 | – | 17.9 | 12.1 | 23.7 | – | 14.2 | 10.2 | 10.2 | – | 12.2 | 11.4
5 | Cc1cc(=O)oc2cc(OC(=O)CNc3ccccc3Cl)ccc12 | – | 12.8 | 21.4 | 21 | 12.6 | – | 10.2 | 11.5 | – | 23.7 | – | 10.8 | – | 12.4 | – | – | 10.4
6 | Cc1cc(=O)oc2cc(OC(=O)CNc3ccc(Cl)cc3)ccc12 | 12.3 | 15.9 | 10.7 | 11 | 12.6 | – | 10.2 | 23 | – | 16.1 | – | 10.8 | 12.2 | 12.1 | 10.6 | – | 13.4
7 | COc1ccccc1NCC(=O)Oc1ccc2c(C)cc(=O)oc2c1 | – | 26.6 | 10.7 | 28 | 10.2 | 10.2 | – | 15.3 | 11.4 | 19.4 | 10.4 | – | – | 12.4 | – | – | 12.4
8 | COc1ccc(NCC(=O)Oc2ccc3c(C)cc(=O)oc3c2)cc1 | 14.4 | 37.2 | 30.3 | 17 | – | 11.2 | 13.2 | 33.3 | 13.3 | 28.8 | – | 11.2 | 12.4 | 14.1 | 10.2 | 10.5 | 13.2
9 | Cc1ccccc1NCC(=O)Oc1ccc2c(C)cc(=O)oc2c1 | 11.6 | 17 | 12.5 | 23 | – | – | 12.4 | 15.3 | – | 19.4 | 10.6 | 10.5 | – | 13.1 | – | – | 12.2
10 | Cc1cccc(NCC(=O)Oc2ccc3c(C)cc(=O)oc3c2)c1 | 13.6 | 15.9 | 12.5 | 13 | 16.9 | 10.5 | 12.2 | 15.3 | 12.4 | 23.7 | – | 14 | 13.4 | 13.4 | 11.4 | 11 | 14.4
11 | Cc1ccc(NCC(=O)Oc2ccc3c(C)cc(=O)oc3c2)cc1 | 12.3 | 20.2 | 14.2 | 28 | 14 | – | 10.5 | 20.5 | – | 6.7 | – | 13 | – | 11.4 | – | 11.2 | 12.4
12 | Cc1cc(=O)oc2cc(OC(=O)CNN3C=NNC3)ccc12 | 18.1 | 27.6 | 42.8 | 37 | 16.2 | 12.5 | 13.6 | 42.3 | 14.3 | 22.2 | 11.2 | 14.1 | 13.4 | – | 12.4 | – | 15.4
13 | Cc1cc(=O)oc2cc(OC(=O)CNc3nc4ccccc4s3)ccc12 | 18.1 | 40.4 | 30.3 | 35 | 14.5 | 10.4 | – | 35.9 | – | 40.6 | – | – | 12.2 | 12.4 | 13.4 | – | –
14 | Cc1cc(=O)oc2cc(OC(=O)CNc3nccs3)ccc12 | 16.9 | 47.8 | 39.2 | 45 | 18.4 | 10.4 | 15.4 | 37.1 | 14.4 | 32.3 | 13.4 | 10.2 | – | 16.5 | 10.1 | – | 12.4
15 | NCC[C@H](O)C(=O)N[C@@H]1C[C@H](N)[C@@H](O[C@H]2O[C@H](CN)[C@@H](O)[C@H](O)[C@H]2O)[C@H](O)[C@H]1O[C@H]1O[C@H](CO)[C@@H](O)[C@H](N)[C@H]1O [AMIKACIN] | – | – | – | – | 20 | – | – | – | – | – | – | 16.2 | – | – | – | 14 | –
16 | COC1=CC(=O)C[C@@H](C)[C@]12Oc1c(Cl)c(OC)cc(OC)c1C2=O [GRISEOFULVIN] | – | – | – | – | – | – | – | – | – | – | – | – | 14.2 | – | 12.6 | – | 18.2
17 | COc1ccc2c(c1)c(CC(=O)O)c(C)n2C(=O)c1ccc(Cl)cc1 [INDOMETHACIN] | – | 68.8 | 53.5 | 56 | – | – | – | 67.9 | – | 57.6 | – | – | – | – | – | – | –
18 | CN[C@H](CC(C)C)C(=O)N[C@H]1C(=O)N[C@@H](CC(N)=O)C(=O)N[C@H]2C(=O)N[C@H]3C(=O)N[C@H](C(=O)N[C@H](C(=O)O)c4cc(O)cc(O)c4-c4cc3ccc4O)[C@H](O)c3ccc(c(Cl)c3)Oc3cc2cc(c3O[C@@H]2O[C@H](CO)[C@@H](O)[C@H](O)[C@H]2O[C@H]2C[C@](C)(N)[C@H](O)[C@H](C)O2)Oc2ccc(cc2Cl)[C@H]1O [VANCOMYCIN] | 20.1 | – | – | – | – | 14.2 | – | – | 18.2 | – | – | – | – | – | – | – | –

Reference: ChEMBL document CHEMBL1828509, “Synthesis, pharmacological evaluation and docking studies of coumarin derivatives” (2011)
